Measurements collected from several papers.
Lines come from different studies, so protocols differ.
Cell line: HepG2
Observed: cell growth or viability

SMILES | assay | setting | IC50
O=c1ccc2cc3ccoc3cc2o1 | WST-1 | 48 h | 17200 nM
CC[C@@]1(OC(=O)[C@@H](N)Cc2ccccc2)C(=O)OCc2c1cc1n(c2=O)Cc2cc3cc4c(cc3nc2-1)OCO4 | MTT |  | 88 nM
CC1=C(O)C(=O)C=C2C1=CC=C1[C@@]2(C)CC[C@@]2(C)[C@@H]3C[C@](C)(C(=O)OCCCn4cc(C=O)c5ccccc54)CC[C@]3(C)CC[C@]12C | MTT | 48 h | 1760 nM
CC[C@@]1(OC(=O)C(C)c2cccc(C(=O)c3ccccc3)c2)C(=O)OCc2c1cc1n(c2=O)Cc2cc3cc4c(cc3nc2-1)OCO4 (some centres unmarked) | MTT |  | 364 nM
Cc1c2ccncc2c(C)c2c1[nH]c1ccccc12 | MTT | 72 h | 0.45 µg/mL
CC[C@@]1(OC(=O)[C@@H]2CCCN2)C(=O)OCc2c1cc1n(c2=O)Cc2cc3cc4c(cc3nc2-1)OCO4 | MTT |  | 263 nM
N.N.[Cl][Pt][Cl] | MTT | 48 h | 14000 nM
CC[C@@]1(OC(=O)[C@H](C)N)C(=O)OCc2c1cc1n(c2=O)Cc2cc3cc4c(cc3nc2-1)OCO4 | MTT |  | 101 nM
[Cl-].[Cl-].[Co+2] | MTT | 48 h | > 150000 nM
COc1c2ccoc2cc2oc(=O)ccc12 | WST-1 | 48 h | 18100 nM
O=C(O)CCCc1ccc(N(CCCl)CCCl)cc1 | CCK-8 | 48 h | 15100 nM
Cl.Cl.Nc1nc(-c2cc(F)cc(NC(=O)Nc3cc(F)cc(-c4c[nH]c(N)n4)c3)c2)c[nH]1 | XTT | 24 h | > 256 µg/mL
CC[C@@]1(OC(=O)Cc2c(C)n(C(=O)c3ccc(Cl)cc3)c3ccc(OC)cc23)C(=O)OCc2c1cc1n(c2=O)Cc2cc3cc4c(cc3nc2-1)OCO4 | MTT |  | 32 nM
Cl.O[C@]12C=C(c3nccc4c3[nH]c3ccccc34)[C@@H]3CCN(CCCC/C=C\CC1)C[C@@]31C[C@@H]3/C=C\CCCCN3[C@H]12 | neutral red | 48 h | 1.55 µg/mL
CC1=C(O)C(=O)C=C2C1=CC=C1[C@@]2(C)CC[C@@]2(C)[C@@H]3C[C@](C)(C(=O)O)CC[C@]3(C)CC[C@]12C | MTT | 48 h | 1230 nM
CCC1(c2ccc(N)cc2)CCC(=O)NC1=O (centres unmarked) | CCK-8 | 48 h | > 50000 nM
Nc1nc(-c2cccc(NC(=O)Nc3cccc(-c4c[nH]c(N)n4)c3)c2)c[nH]1 | XTT | 24 h | 850000 nM
